Measured values taken from ChEMBL document CHEMBL5058577, “EUbOPEN Chemogenomics Library 2 (Multiplex)” (2022).

Tested on: Fibroblast
Assay: Multiplex assay against human fibroblast
Format: toxicity, cell-based
Method in brief: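 Phenotypes for tubulin, mitochondrial mass and membrane permeability are expressed as per cents of healthy-nucleus cells. Cells were stained live at seeding with Hoechst33342, BioTracker Green Microtubule Cytoskeleton Dye, MitoTracker Red and Annexin V Alexa Fluor 680, then imaged after compound addition on a CQ1 microscope at 37°C and 5% CO2. Machine-learning gating in CellPathfinder separated Hoechst high-intensity objects from normal cells, divided normal cells by nuclear state (healthy, pyknosed, fragmented) and divided pyknosed cells into mitotic or apoptotic.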

[1] = 12 h, 1 µM, compound concentration 1 uM, replicate 1
[2] = 12 h, 1 µM, compound concentration 1 uM, replicate 2
[3] = 12 h, 10 µM, compound concentration 10 uM, replicate 1
[4] = 12 h, 10 µM, compound concentration 10 uM, replicate 2
[5] = 24 h, 1 µM, compound concentration 1 uM, replicate 1
[6] = 24 h, 1 µM, compound concentration 1 uM, replicate 2
[7] = 24 h, 10 µM, compound concentration 10 uM, replicate 1
[8] = 24 h, 10 µM, compound concentration 10 uM, replicate 2
[9] = 48 h, 1 µM, compound concentration 1 uM, replicate 1
[10] = 48 h, 1 µM, compound concentration 1 uM, replicate 2
[11] = 48 h, 10 µM, compound concentration 10 uM, replicate 1
[12] = 48 h, 10 µM, compound concentration 10 uM, replicate 2

CCC(=O)OCC(=O)[C@@]1(OC(=O)CC)[C@@H](C)C[C@H]2[C@@H]3CCC4=CC(=O)C=C[C@]4(C)[C@@]3(Cl)[C@@H](O)C[C@@]21C [BECLOMETHASONE DIPROPIONATE]
Population Apoptotic (%) [1]: 38%
Population Fragmented Nuclei (%) [1]: 13%
Population Healthy Nuclei (%) [1]: 73%
Population Hoechst High Intensity Objects (%) [1]: 3%
Population Membrane Permeable-Phenotype (%) [1]: 1%
Population Mitochondria Different-Phenotype (%) [1]: 2%
Population Mitotic Cells (%) [1]: 61%
Population Normal (%) [1]: 96%
Population Pyknosed Nuclei (%) [1]: 13%
Population Tubulin-Different-Phenotype (%) [1]: 47%
Total Cell Count [1]: 135
Population Apoptotic (%) [2]: 42%
Population Fragmented Nuclei (%) [2]: 30%
Population Healthy Nuclei (%) [2]: 40%
Population Membrane Permeable-Phenotype (%) [2]: 5%
Population Mitochondria Different-Phenotype (%) [2]: 10%
Population Mitotic Cells (%) [2]: 57%
Population Pyknosed Nuclei (%) [2]: 30%
Population Tubulin-Different-Phenotype (%) [2]: 63%
Total Cell Count [2]: 155
Population Apoptotic (%) [3]: 40%
Population Fragmented Nuclei (%) [3]: 9%
Population Healthy Nuclei (%) [3]: 69%
Population Hoechst High Intensity Objects (%) [3]: 8%
Population Membrane Permeable-Phenotype (%) [3]: 1%
Population Mitochondria Different-Phenotype (%) [3]: 17%
Population Mitotic Cells (%) [3]: 60%
Population Normal (%) [3]: 91%
Population Pyknosed Nuclei (%) [3]: 20%
Population Tubulin-Different-Phenotype (%) [3]: 87%
Total Cell Count [3]: 157
Population Fragmented Nuclei (%) [4]: 32%
Population Healthy Nuclei (%) [4]: 42%
Population Hoechst High Intensity Objects (%) [4]: 5%
Population Membrane Permeable-Phenotype (%) [4]: 15%
Population Mitochondria Different-Phenotype (%) [4]: 20%
Population Mitotic Cells (%) [4]: 59%
Population Normal (%) [4]: 94%
Population Pyknosed Nuclei (%) [4]: 24%
Population Tubulin-Different-Phenotype (%) [4]: 94%
Total Cell Count [4]: 96
Population Apoptotic (%) [5]: 50%
Population Fragmented Nuclei (%) [5]: 16%
Population Healthy Nuclei (%) [5]: 65%
Population Hoechst High Intensity Objects (%) [5]: 1%
Population Membrane Permeable-Phenotype (%) [5]: 3%
Population Mitochondria Different-Phenotype (%) [5]: 2%
Population Mitotic Cells (%) [5]: 50%
Population Normal (%) [5]: 98%
Population Pyknosed Nuclei (%) [5]: 18%
Population Tubulin-Different-Phenotype (%) [5]: 34%
Total Cell Count [5]: 134
Population Apoptotic (%) [6]: 47%
Population Fragmented Nuclei (%) [6]: 30%
Population Healthy Nuclei (%) [6]: 45%
Population Hoechst High Intensity Objects (%) [6]: 6%
Population Membrane Permeable-Phenotype (%) [6]: 7%
Population Mitochondria Different-Phenotype (%) [6]: 7%
Population Mitotic Cells (%) [6]: 52%
Population Normal (%) [6]: 93%
Population Pyknosed Nuclei (%) [6]: 24%
Population Tubulin-Different-Phenotype (%) [6]: 60%
Total Cell Count [6]: 150
Population Apoptotic (%) [7]: 40%
Population Fragmented Nuclei (%) [7]: 13%
Population Healthy Nuclei (%) [7]: 66%
Population Hoechst High Intensity Objects (%) [7]: 6%
Population Membrane Permeable-Phenotype (%) [7]: 1%
Population Mitochondria Different-Phenotype (%) [7]: 30%
Population Mitotic Cells (%) [7]: 59%
Population Normal (%) [7]: 93%
Population Pyknosed Nuclei (%) [7]: 19%
Population Tubulin-Different-Phenotype (%) [7]: 86%
Total Cell Count [7]: 148
Population Apoptotic (%) [8]: 19%
Population Fragmented Nuclei (%) [8]: 38%
Population Healthy Nuclei (%) [8]: 40%
Population Membrane Permeable-Phenotype (%) [8]: 15%
Population Mitochondria Different-Phenotype (%) [8]: 12%
Population Mitotic Cells (%) [8]: 80%
Population Pyknosed Nuclei (%) [8]: 21%
Population Tubulin-Different-Phenotype (%) [8]: 79%
Total Cell Count [8]: 104
Population Apoptotic (%) [9]: 28%
Population Fragmented Nuclei (%) [9]: 13%
Population Healthy Nuclei (%) [9]: 56%
Population Hoechst High Intensity Objects (%) [9]: 3%
Population Membrane Permeable-Phenotype (%) [9]: 1%
Population Mitochondria Different-Phenotype (%) [9]: 15%
Population Mitotic Cells (%) [9]: 71%
Population Normal (%) [9]: 96%
Population Pyknosed Nuclei (%) [9]: 30%
Population Tubulin-Different-Phenotype (%) [9]: 61%
Total Cell Count [9]: 132
Population Apoptotic (%) [10]: 52%
Population Fragmented Nuclei (%) [10]: 31%
Population Healthy Nuclei (%) [10]: 41%
Population Hoechst High Intensity Objects (%) [10]: 7%
Population Membrane Permeable-Phenotype (%) [10]: 5%
Population Mitochondria Different-Phenotype (%) [10]: 9%
Population Mitotic Cells (%) [10]: 47%
Population Normal (%) [10]: 92%
Population Pyknosed Nuclei (%) [10]: 27%
Population Tubulin-Different-Phenotype (%) [10]: 54%
Total Cell Count [10]: 143
Population Apoptotic (%) [11]: 67%
Population Fragmented Nuclei (%) [11]: 21%
Population Healthy Nuclei (%) [11]: 54%
Population Hoechst High Intensity Objects (%) [11]: 6%
Population Membrane Permeable-Phenotype (%) [11]: 0%
Population Mitochondria Different-Phenotype (%) [11]: 47%
Population Mitotic Cells (%) [11]: 32%
Population Normal (%) [11]: 93%
Population Pyknosed Nuclei (%) [11]: 24%
Population Tubulin-Different-Phenotype (%) [11]: 76%
Total Cell Count [11]: 162
Population Apoptotic (%) [12]: 37%
Population Fragmented Nuclei (%) [12]: 33%
Population Healthy Nuclei (%) [12]: 33%
Population Hoechst High Intensity Objects (%) [12]: 3%
Population Membrane Permeable-Phenotype (%) [12]: 18%
Population Mitochondria Different-Phenotype (%) [12]: 15%
Population Mitotic Cells (%) [12]: 62%
Population Normal (%) [12]: 96%
Population Pyknosed Nuclei (%) [12]: 33%
Population Tubulin-Different-Phenotype (%) [12]: 84%
Total Cell Count [12]: 99
